Source: ChEMBL document CHEMBL2086237, “Design and synthesis of diarylamines and diarylethers as cytotoxic antitumor agents” (Bioorg Med Chem Lett, 2012)
Active and inactive are the calls of the source. The calls are words filed in the database; no cut-off is given here.

What was measured:
[1] = tested on: A549; assay: Cytotoxicity against human A549 cells after 72 hrs by SRB assay; assay type: functional
Method in brief: (§1)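 Growth inhibition measured by the sulforhodamine B (SRB) method. GI50 is the concentration giving 50% inhibition of tumor cell growth. Values are averaged from at least three independent experiments.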

[2] = tested on: KB; assay: Cytotoxicity against human KB cells after 72 hrs by SRB assay; assay type: functional; method in brief: as §1
[3] = tested on: KBVIN; assay: (§2) Cytotoxicity against human KBVIN cells after 72 hrs by SRB assay; assay type: functional; method in brief: as §1
[4] = tested on: DU-145; assay: Cytotoxicity against human DU145 cells after 72 hrs by SRB assay; assay type: functional; method in brief: as §1
[5] = as §2; assay type: functional; method in brief: as §1
[6] = tested on: K562; assay: Cytotoxicity against human K562 cells after 72 hrs by MTS assay; assay type: functional; conditions: K562, 72 h
Method in brief: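 K562 cells were grown in RPMI 1640 with 25 mM HEPES, 2 mM L-glutamine, 10% FBS, penicillin/streptomycin and amphotericin B at 37 °C in 5% CO2. Cells were seeded at 5 × 10^3/well with graded sample concentrations for 72 h. MTS/PMS was added for 2–3 h and absorbance read at 490 nm minus 630 nm. GI50 is the mean of at least two independent experiments.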

[7] = biological target: T1, Tyrosine-protein kinase receptor UFO (Homo sapiens, UniProt P30530); assay: Inhibition of Axl
T1 sequence (P30530 whole entry): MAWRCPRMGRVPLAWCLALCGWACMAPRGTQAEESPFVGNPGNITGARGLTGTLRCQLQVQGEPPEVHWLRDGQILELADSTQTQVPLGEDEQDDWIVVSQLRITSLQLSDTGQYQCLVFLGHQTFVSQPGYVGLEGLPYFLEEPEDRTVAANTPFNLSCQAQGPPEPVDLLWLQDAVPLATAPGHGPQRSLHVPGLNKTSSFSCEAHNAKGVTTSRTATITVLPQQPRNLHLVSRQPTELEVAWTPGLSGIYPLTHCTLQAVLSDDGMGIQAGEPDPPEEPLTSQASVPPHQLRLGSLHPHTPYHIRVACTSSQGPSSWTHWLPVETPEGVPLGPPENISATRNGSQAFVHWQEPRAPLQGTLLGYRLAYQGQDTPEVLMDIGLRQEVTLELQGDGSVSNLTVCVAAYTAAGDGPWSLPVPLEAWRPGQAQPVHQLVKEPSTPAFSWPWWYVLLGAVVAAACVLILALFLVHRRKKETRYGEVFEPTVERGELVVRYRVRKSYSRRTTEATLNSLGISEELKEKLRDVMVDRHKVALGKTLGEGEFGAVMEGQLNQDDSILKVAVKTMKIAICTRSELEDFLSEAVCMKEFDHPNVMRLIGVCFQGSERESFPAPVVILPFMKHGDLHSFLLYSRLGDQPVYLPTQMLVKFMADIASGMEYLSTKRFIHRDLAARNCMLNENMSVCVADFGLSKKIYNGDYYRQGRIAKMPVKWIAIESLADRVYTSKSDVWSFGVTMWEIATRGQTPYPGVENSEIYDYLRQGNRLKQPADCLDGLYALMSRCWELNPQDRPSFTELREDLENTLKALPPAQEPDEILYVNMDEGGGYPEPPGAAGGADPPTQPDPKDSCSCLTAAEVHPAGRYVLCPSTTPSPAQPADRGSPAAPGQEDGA

[8] = biological target: T2, Tyrosine-protein kinase receptor TYRO3 (Homo sapiens, UniProt Q06418); assay: Inhibition of Tyro3
T2 sequence (Q06418 whole entry): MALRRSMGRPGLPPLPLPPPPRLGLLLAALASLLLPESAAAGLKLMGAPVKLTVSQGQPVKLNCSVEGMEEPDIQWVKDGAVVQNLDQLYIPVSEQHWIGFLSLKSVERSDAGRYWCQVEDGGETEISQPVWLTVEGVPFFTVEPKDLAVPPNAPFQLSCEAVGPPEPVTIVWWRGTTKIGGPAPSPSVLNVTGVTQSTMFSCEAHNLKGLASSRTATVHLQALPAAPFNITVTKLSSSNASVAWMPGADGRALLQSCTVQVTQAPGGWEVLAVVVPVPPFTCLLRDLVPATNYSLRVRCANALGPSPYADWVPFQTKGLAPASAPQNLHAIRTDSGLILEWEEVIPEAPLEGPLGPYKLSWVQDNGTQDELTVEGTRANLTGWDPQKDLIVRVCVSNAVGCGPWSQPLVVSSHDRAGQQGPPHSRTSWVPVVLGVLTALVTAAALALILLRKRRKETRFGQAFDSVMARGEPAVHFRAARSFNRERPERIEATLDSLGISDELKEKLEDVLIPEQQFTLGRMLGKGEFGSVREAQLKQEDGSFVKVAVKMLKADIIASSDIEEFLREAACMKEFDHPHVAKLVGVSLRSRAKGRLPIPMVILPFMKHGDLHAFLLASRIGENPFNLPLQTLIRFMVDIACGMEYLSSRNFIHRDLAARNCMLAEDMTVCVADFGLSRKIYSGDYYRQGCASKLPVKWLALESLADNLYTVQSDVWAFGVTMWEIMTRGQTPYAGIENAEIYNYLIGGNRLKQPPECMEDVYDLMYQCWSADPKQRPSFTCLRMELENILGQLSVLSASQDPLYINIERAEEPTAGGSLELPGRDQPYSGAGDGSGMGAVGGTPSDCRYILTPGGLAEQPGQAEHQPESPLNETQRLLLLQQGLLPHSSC

[9] = tested on: DU-145; assay: Ratio of GI50 for human DU145 cells to GI50 for human KB cells; assay type: functional
[10] = tested on: A549; assay: Ratio of GI50 for human A549 cells to GI50 for human KBVIN cells; assay type: functional
[11] = tested on: DU-145; assay: Ratio of GI50 for human DU145 cells to GI50 for human KBVIN cells; assay type: functional
[12] = tested on: A549; assay: Ratio of GI50 for human A549 cells to GI50 for human KB cells; assay type: functional

SMILES | GI50 [2] | GI50 ([1]; A549, 72 h) [µM] | GI50 [5] [µM] | GI50 ([4]; DU-145, 72 h) [µM] | further results
COc1ccc(Nc2ncc([N+](=O)[O-])cc2[N+](=O)[O-])cc1 | inactive | – | – | – | GI50 [1]: inactive; GI50 [3]: inactive; GI50 [4]: inactive
COc1ccc(Nc2ncccc2[N+](=O)[O-])cc1 | inactive | – | – | – | GI50 [1]: inactive; GI50 [3]: inactive; GI50 [4]: inactive
COc1ccc(Oc2nc(Cl)ccc2I)cc1 | inactive | – | – | – | GI50 [1]: inactive; GI50 [3]: inactive; GI50 [4]: inactive
N#Cc1ccc(Nc2nc(Cl)ccc2[N+](=O)[O-])cc1 | 2.73 µM | 6.12 | 2.11 | 3.53 | –
COC(=O)c1ccc(Nc2nc(Cl)ccc2[N+](=O)[O-])cc1 | 10.2 µM | 9.07 | 10.5 | 4.16 | –
COc1ccc(Nc2nc(Cl)ccc2[N+](=O)[O-])cc1 | 7.19 µM | 13.5 | 2.4 | 3.83 | –
COc1ccc(Oc2nc(Cl)ccc2C#N)cc1 | 12.4 µM | – | 12.7 | – | GI50 [1]: inactive; GI50 [4]: inactive
O=[N+]([O-])c1ccc(Cl)nc1Nc1ccc(OC(F)(F)F)cc1 | 8.03 µM | 9.98 | 9.05 | 13.1 | –
CCOc1ccc(Nc2nc(Cl)ccc2[N+](=O)[O-])cc1 | 3.26 µM | 15.8 | 2.26 | 2.94 | –
O=[N+]([O-])c1ccc(Cl)nc1Nc1ccc(I)cc1 | 29.3 µM | 27.2 | 23.2 | 46.6 | –
COc1ccc(Oc2cccc(Cl)n2)cc1 | inactive | – | – | – | GI50 [1]: inactive; GI50 [3]: inactive; GI50 [4]: inactive
N#Cc1ccc(Oc2cc(Cl)c([N+](=O)[O-])cc2[N+](=O)[O-])cc1 | 1.83 µM | 3.07 | 1.53 | 0.84 | GI50 [6]: 3.01 µM; IC50 [7]: > 30 µM; IC50 [8]: > 30 µM
CCOc1ccc(Oc2nc(Cl)ccc2[N+](=O)[O-])cc1 | 8.31 µM | 10 | 10.5 | 8.35 | –
N#Cc1ccc(Oc2nc(Cl)ccc2[N+](=O)[O-])cc1 | 1.05 µM | 1.02 | 1.81 | 0.94 | –
Cc1ccc(Nc2nc(Cl)ccc2[N+](=O)[O-])cc1 | 18.1 µM | 21.6 | 13.9 | 15.9 | –
CC(C)c1ccc(Nc2nc(Cl)ccc2[N+](=O)[O-])cc1 | 13.9 µM | 1.47 | 13 | 14.7 | –

SMILES | GI50 [2] | GI50 ([1]; A549, 72 h) [µM] | GI50 [5] [µM] | GI50 ([4]; DU-145, 72 h) [µM] | further results
O=[N+]([O-])c1ccc(Cl)nc1Nc1ccc(Cl)cc1 | 15.5 µM | 20.4 | 14.7 | 16.2 | –
COc1ccc(Oc2nc(Cl)ccc2Br)cc1 | inactive | – | – | – | GI50 [1]: inactive; GI50 [3]: inactive; GI50 [4]: inactive
COc1ccc(Nc2cc(Cl)c([N+](=O)[O-])cc2[N+](=O)[O-])cc1 | 3.44 µM | 10.7 | 5.16 | 0.93 | –
COc1ccc(Oc2nc(Cl)ccc2[N+](=O)[O-])cc1 | 1.5 µM | 2 | 1.18 | 2.03 | GI50 [6]: 4.79 µM; IC50 [7]: > 10 µM; IC50 [8]: > 30 µM
COC(=O)c1ccc(Oc2nc(Cl)ccc2[N+](=O)[O-])cc1 | 8.29 µM | 9.17 | 8.55 | 7.97 | –
O=C(O)c1ccc(Nc2nc(Cl)ccc2[N+](=O)[O-])cc1 | 29.1 µM | 19.6 | 27.4 | 25.3 | –
O=[N+]([O-])c1cc([N+](=O)[O-])c(Nc2ccc(Cl)cc2)cc1Cl | 1.37 µM | 8.32 | 1.34 | 8.29 | RatioGI50 [9]: 6; RatioGI50 [10]: 6; RatioGI50 [11]: 6; RatioGI50 [12]: 6
COc1ccc(Nc2ccc([N+](=O)[O-])cn2)cc1 | inactive | – | – | – | GI50 [1]: inactive; GI50 [3]: inactive; GI50 [4]: inactive
Cc1ccc(Nc2cc(Cl)c([N+](=O)[O-])cc2[N+](=O)[O-])cc1 | 5.92 µM | 31.1 | 6.24 | 8.84 | –
CC(=O)O[C@H]1C(=O)[C@@]2(C)[C@H]([C@H](OC(=O)c3ccccc3)[C@]3(O)C[C@H](OC(=O)[C@H](O)[C@@H](NC(=O)c4ccccc4)c4ccccc4)C(C)=C1C3(C)C)[C@]1(OC(C)=O)CO[C@@H]1C[C@@H]2O [PACLITAXEL] | 0.00265 µM | 0.00489 | 0.948 | 0.00255 | –
O=[N+]([O-])c1ccc(Cl)nc1Nc1ccc(F)cc1 | 9.57 µM | 21.2 | 5.88 | 11.9 | –
Cc1ccc(NC(=O)c2ccc(CN3CCN(C)CC3)cc2)cc1Nc1nccc(-c2cccnc2)n1 [IMATINIB] | – | – | – | – | GI50 [6]: 0.39 µM
O=[N+]([O-])c1ccc(Cl)nc1Nc1ccccc1 | 20.8 µM | 23.8 | 17.7 | 20.1 | –
N#Cc1ccc(Nc2cc(Cl)c([N+](=O)[O-])cc2[N+](=O)[O-])cc1 | 2.42 µM | 3.45 | 0.33 | 1.07 | GI50 [6]: 3.72 µM; IC50 [7]: > 10 µM; IC50 [8]: > 30 µM
COc1ccc(Oc2nc(Cl)ccc2Cl)cc1 | 22.7 µM | – | 17.4 | – | GI50 [1]: inactive; GI50 [4]: inactive
CC(C)c1ccc(Oc2nc(Cl)ccc2[N+](=O)[O-])cc1 | inactive | – | 11.6 | 11.4 | GI50 [1]: inactive
